Values joined by “and” are separate entries in the source; they are usually repeats but may differ in a detail not shown here. Identical values can stand only once.
Legend:
Mtb H37Rv [1] = tested on: Mtb H37Rv; design: species or system Mycobacterium tuberculosis; settings: in vivo
Mtb H37Rv [2] = tested on: Mtb H37Rv; design: species or system Mycobacterium tuberculosis; settings: in vivo; remark: listed apart in the source
[3] = tested on: lung inflammation of Mtb-infected mice; design: species or system BALB/c mice; settings: mouse, in vivo
[4] = tested on: lung inflammation of Mtb-infected mice; design: species or system BALB/c mice; settings: mouse, in vivo; remark: listed apart in the source
[5] = tested on: Nos2, Ifn-γ, Tnf-α, Cd38, Egr2; design: species or system BALB/c mice; settings: mouse, in vivo
[6] = Single-dose plasma pharmacokinetics, intraperitoneal; format: in vivo, BALB/c mice; settings: single IP dose, sampling up to 24 hours
Outline: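 Female BALB/c mice, 9–11 weeks old, each received one intraperitoneal dose (5 or 10 mg/kg) of the test compound, a tin metalloporphyrin HO-1 inhibitor, in sodium phosphate buffer (pH 7.4 – 7.8). Blood was drawn from three mice per time point at 0.25, 0.5, 1, 2, 4, 8 and 24 h. Plasma was assayed by LC-MS/MS. t1/2, tmax, Cmax, AUClast and AUCInf came from noncompartmental analysis.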

[7] = mouse, in vivo, ip
[8] = tested on: human peripheral blood mononuclear cells; settings: cited from earlier work
[9] = tested on: naive CD4+ and CD8+ T cells; settings: via interactions with CD14+ monocytes in vitro; cited from earlier work
Mtb = settings: C57BL/6 mice, chronic phase of infection; cited from earlier work
Mtb-infected U937 cells = settings: cited from earlier work
[10] = chronic treatment, wild-type mice; cited from earlier work

## CCC1=C(C)c2cc3[n-]c(cc4[n-]c(cc5nc(cc1n2)C(C)=C5CC)c(C)c4CCC(=O)O)c(CCC(=O)O)c3C.[Cl-].[Cl-].[Sn+4] [SnMP, stannsoporfin]
Mtb H37Rv [1]
  Additive effect on lung CFU when co-administered with SPaO: neither SnPP nor SnMP adjunctive therapy showed an additive effect
  Enhancement of the bactericidal activity of RHZ: did not significantly enhance
  Mean lung log10 CFU count (±SD) at W2: 5.73 ± 0.22 log10 CFU
  Mean lung log10 CFU count (±SD) at W4: 5.36 ± 0.31 log10 CFU
  Mean lung log10 CFU count (±SD) at W6: 5.98 ± 0.06 log10 CFU
  Reduction of mean lung bacillary burden relative to vehicle control: 0.67 log10 CFU
Mtb H37Rv [2]
  Lung bacillary burdens relative to the SPaO regimen: did not significantly alter
  Microbiological relapse rates: did not reduce microbiological relapse rates
[3]
  Gross or histological lung pathology: did not significantly alter
[4]
  Lung/body weight ratio versus SPaO control regimen: did not differ statistically
[5]
  Cd38 expression in lung compared to any other treatment group: significantly higher expression
  Tnf-α expression in lung relative to vehicle: reduced expression
[6]
  Last time point with detectable blood concentrations: 8 h
[7]
  Tolerability: well tolerated
[8]
  Expression of pro-inflammatory cytokines: induces the expression of pro-inflammatory cytokines
[9]
  Activation, proliferation, and maturation of naive CD4+ and CD8+ T cells: induce the activation, proliferation, and maturation

## C=Cc1c2[n-]c(c1C)/C=c1\[n-]/c(c(C)c1C=C)=C\c1[n-]c(c(CCC(=O)O)c1C)C=c1[n-]/c(c(C)c1CCC(=O)O)=C\2.[Sn+4] [SnPP, tin-protoporphyrin IX]
Mtb H37Rv [1]
  Additive effect on lung CFU when co-administered with SPaO: neither SnPP nor SnMP adjunctive therapy showed an additive effect
  Enhancement of the bactericidal activity of RHZ: did not significantly enhance
  Mean lung log10 CFU count (±SD) at W2: 5.52 ± 0.29 log10 CFU
  Mean lung log10 CFU count (±SD) at W4: 5.30 ± 0.30 log10 CFU
  Mean lung log10 CFU count (±SD) at W6: 5.30 ± 0.19 log10 CFU
  Reduction of mean lung bacillary burden relative to vehicle control: 0.88 log10 CFU
  Reduction of mean lung bacterial burden relative to vehicle control: 1.2 log10 CFU and 1.1 log10 CFU
[6]
  Last time point with detectable blood concentrations: 8 h
Mtb
  Lung bacillary burden: reduced the lung bacillary burden alone
Mtb-infected U937 cells
  Secretion of proinflammatory cytokines, including TNF-α: reduced the secretion of proinflammatory cytokines
[10]
  Tubulointerstitial inflammation and fibrosis: can induce tubulointerstitial inflammation and fibrosis

Reference: publication PMC10441415 (bioRxiv, 2023)
